Only some compounds are listed: those with a hit (about 2.6% of all), similar ones and a draw of the others.
Platelet DG rel: modulates dense granule release in human platelets; human platelet-rich plasma, SFLLRN dense granule ATP release, luminescence; inhibition, %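 (compounds screened at 7.5 µM in platelet-rich plasma)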; 300,000 tested, 0.22% active; AID 1663;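 active = mean replicate score, as percent of positive control, at or above 50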
SENP7 block: blocks the human protease SENP7; 330,000 tested, 1.5% active; inhibition, % at 5 µM; Q9BQF6; recombinant SENP7, Z-RLRGG-aminoluciferin luminescence, 40 min;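 active = inhibition above about 50% at the single test dose, limit read from the data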;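 note: plate controls were DMSO with enzyme for no effect and no enzyme buffer wells for full effect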
Target sequence (Q9BQF6 706-1050 limits assumed): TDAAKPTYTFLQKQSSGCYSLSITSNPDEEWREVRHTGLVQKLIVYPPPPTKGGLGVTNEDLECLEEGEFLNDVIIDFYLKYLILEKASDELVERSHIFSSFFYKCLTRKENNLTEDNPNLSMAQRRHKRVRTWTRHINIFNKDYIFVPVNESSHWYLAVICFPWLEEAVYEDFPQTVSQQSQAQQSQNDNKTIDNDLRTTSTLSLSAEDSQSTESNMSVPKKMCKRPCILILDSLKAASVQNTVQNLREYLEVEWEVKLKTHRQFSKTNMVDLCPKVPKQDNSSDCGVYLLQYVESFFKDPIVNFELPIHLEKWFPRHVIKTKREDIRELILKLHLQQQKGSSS
SENP8 block-1: inhibitors of human SENP8 protease; Q96LD8; recombinant SENP8, Nedd8 substrate fluorescence; inhibition, % at 20 µM; 360,000 tested, 0.64% active; AID 602440; in the data active = inhibition mostly above about 40%, no sharp cut-off; inactive = mostly below about 27%
Target sequence (Q96LD8 whole entry, looked up): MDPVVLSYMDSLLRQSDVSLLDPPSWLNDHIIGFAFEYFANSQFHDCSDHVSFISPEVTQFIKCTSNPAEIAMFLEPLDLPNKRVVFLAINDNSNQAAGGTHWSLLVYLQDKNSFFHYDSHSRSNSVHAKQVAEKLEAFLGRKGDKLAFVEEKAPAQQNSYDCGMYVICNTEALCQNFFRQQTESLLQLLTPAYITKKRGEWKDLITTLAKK
SENP8 block-2: inhibitors of human SENP8 protease; 330,000 tested, 1.2% active; inhibition, % at 10 µM; AID 2540; purified SENP8, Z-RLRGG-aminoluciferin cleavage, luminescence; in the data active = inhibition above about 50%
SENP1 FRET inh: blocks the human SENP1 SUMO protease catalytic domain; Q9P0U3; recombinant SENP1 catalytic domain, CyPet-SUMO1-YPet FRET cleavage; inhibition, % at 10 µM; 360,000 tested, 0.21% active; AID 624204;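 active = inhibition at least 30% at 10 µM, raw YFP signal under a set limit, fluorescence ratio 0.5 to 1.5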;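 note: 0% = enzyme with DMSO and 100% = no enzyme wells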
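Test system: hSENP1 catalytic domain, recombinant; Amount: 20 pM final SENP1 enzyme; Medium: Tris pH 8 buffer plus EDTA, NaCl, BME, BSA, NP40, catalase; Schedule: 50 min enzyme reaction, room temperature, light-protected; Technique: FRET fluorescence in CFP and YFP emission channels; Controls: no-enzyme wells low, DMSO-plus-enzyme wells high control.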
SENP6 block: blocks the human protease SENP6 | Q9GZR1 | Recombinant SENP6 catalytic domain, aminoluciferin luminescence | inhibition, % at 10 µM | 330,000 tested, 1.8% active | AID 2599;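 active = inhibition above about 50% at the single tested dose, limit read from the data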;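 note: plate controls were DMSO wells with enzyme for no effect and DMSO wells lacking enzyme for full effect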
Starred values were filed as active, the others as inactive.

`Cc1ccc(-c2nnc(/C=C/c3ccccc3)o2)cc1` gave Platelet DG rel 4.1, SENP7 block -1.9, SENP8 block-1 -391.1, SENP8 block-2 41.9, SENP1 FRET inh 3.1 and SENP6 block 75.5*.
For CCc1ccc(/C=C\C(=O)N2CCc3ccccc3C2)cc1 the results were Platelet DG rel 15.8, SENP7 block 45.4, SENP8 block-1 26.8, SENP8 block-2 47.1, SENP1 FRET inh 0.0 and SENP6 block 60.6*.
For NC(CO)C(=O)NNCc1ccc(O)c(O)c1O (centres undefined) the results were Platelet DG rel 1.4, SENP7 block 16.2, SENP8 block-1 44.8*, SENP8 block-2 4.3, SENP1 FRET inh 4.6 and SENP6 block 8.9.
CCCCN(CCCC)CC(O)COc1ccc(Br)cc1 (centres undefined) was read as Platelet DG rel -2.1, SENP7 block -4.4, SENP8 block-1 23.8, SENP8 block-2 -3.8, SENP1 FRET inh 0.2 and SENP6 block -10.2.
For Cc1cc(C(=O)NCC(=O)Nc2c(C)cccc2C)c2ccccc2n1 the results were SENP7 block -5.6, SENP8 block-1 1.2, SENP8 block-2 3.3, SENP1 FRET inh 1.4 and SENP6 block 4.2.
For C(=Nc1cccc2c(N=Cc3ccco3)cccc12)c1ccco1 the results were Platelet DG rel -2.3, SENP7 block 29.7, SENP8 block-1 -395.5, SENP8 block-2 71.6*, SENP1 FRET inh -47.3 and SENP6 block 85.8*.
Screening COCc1cc(C)nc(SCC[N+](C)(C)CC(=O)c2ccc(Br)cc2)c1C#N returned Platelet DG rel 50.7*, SENP7 block -8.6, SENP8 block-1 14.0, SENP8 block-2 -9.9, SENP1 FRET inh -0.2 and SENP6 block -18.7.
Screening CC(=O)N(C)C1=C(N2CCOCC2)C(=O)c2ccccc2C1=O returned Platelet DG rel -5.7, SENP7 block 31.1, SENP8 block-1 33.2, SENP8 block-2 35.2, SENP1 FRET inh 0.9 and SENP6 block 47.8.
Screening COc1cc(C(=O)Nc2ccc3c(c2)OCO3)ccc1OCc1c(C)noc1C returned Platelet DG rel -3.7, SENP7 block -2.2, SENP8 block-1 -3.9, SENP8 block-2 0.3, SENP1 FRET inh 0.5 and SENP6 block -5.1.
Screening Brc1ccc(-c2nnc(-c3ccco3)o2)cc1 returned Platelet DG rel -51.0, SENP7 block 60.2*, SENP8 block-1 -207.5, SENP8 block-2 66.2*, SENP1 FRET inh 0.3 and SENP6 block 80.8*.
For CCCC(=O)Nc1cccc(-c2nc3ccccc3o2)c1 the results were Platelet DG rel 2.0, SENP7 block 3.7, SENP8 block-1 -42.8, SENP8 block-2 -4.6, SENP1 FRET inh -0.6 and SENP6 block -3.2.
`Cn1cc(S(=O)(=O)N2CCOCC2)cc1C(=O)Nc1ccc(Cl)cc1` gave Platelet DG rel 99.1*, SENP7 block -6.0, SENP8 block-1 9.7, SENP8 block-2 1.5, SENP1 FRET inh 0.5 and SENP6 block -12.5.
For CCCC(=Nc1ccc(N)cc1)C1=C(O)C(C(=O)OC)C(C)(C)CC1=O (centres undefined) the results were Platelet DG rel -2.0, SENP7 block 1.2, SENP8 block-1 79.6*, SENP8 block-2 6.5, SENP1 FRET inh 44.5* and SENP6 block 14.0.
Cn1c(N=NC(=O)c2ccccc2)c(O)c2ccccc21 was read as Platelet DG rel -5.3, SENP7 block 49.1, SENP8 block-1 23.5, SENP8 block-2 41.4, SENP1 FRET inh 0.6 and SENP6 block 69.8*.
Screening O=C(O)c1ccc(Nc2nc3ccccc3nc2NS(=O)(=O)c2cccs2)cc1 returned Platelet DG rel 1.8, SENP7 block 10.3, SENP8 block-1 -313.3, SENP8 block-2 -1.6, SENP1 FRET inh -0.4 and SENP6 block 7.0.
`Clc1ccc(Br)cc1-c1nc(-c2ccncc2)no1` gave Platelet DG rel 7.3, SENP7 block 6.0, SENP8 block-1 16.4, SENP8 block-2 0.0, SENP1 FRET inh -2.0 and SENP6 block -7.2.
`CNc1nc2c3ccccc3n(C(C)=O)c2s1` gave Platelet DG rel 50.0*, SENP7 block 2.1, SENP8 block-1 17.9, SENP8 block-2 -0.5, SENP1 FRET inh 0.2 and SENP6 block 5.1.
O=C(O)CCn1ncc2ccccc2c1=O was read as Platelet DG rel 1.3, SENP7 block -2.9, SENP8 block-1 13.3, SENP8 block-2 -7.0, SENP1 FRET inh 1.4 and SENP6 block 5.1.
Cc1noc(/C=C/Nc2ccc(F)cc2F)c1[N+](=O)[O-] was read as Platelet DG rel 19.9, SENP7 block 97.2*, SENP8 block-1 7.0, SENP8 block-2 83.8*, SENP1 FRET inh -25.0 and SENP6 block 87.0*.
NC(=O)c1ccccc1OCC(=O)Nc1ccc2c(c1)CCC2 was read as SENP7 block 9.2, SENP8 block-1 -1.3, SENP8 block-2 -5.1, SENP1 FRET inh -0.8 and SENP6 block -1.1.
O=C(NC1CCN(S(=O)(=O)c2ccccc2)CC1)c1cccc(F)c1 was read as Platelet DG rel -7.6, SENP7 block -17.6, SENP8 block-1 6.0, SENP8 block-2 10.7, SENP1 FRET inh 1.2 and SENP6 block -14.3.
Screening c1cc2nnnn2nc1N1CCCCCC1 returned Platelet DG rel -0.7, SENP7 block 0.5, SENP8 block-1 -0.9, SENP8 block-2 -7.7, SENP1 FRET inh -0.2 and SENP6 block -10.6.
CCCOc1ccc(/C=C2\SC(=S)N(CC3CCCO3)C2=O)cc1 (centres undefined) was read as Platelet DG rel 5.8, SENP7 block -4.7, SENP8 block-1 48.9*, SENP8 block-2 -18.9, SENP1 FRET inh -7.7 and SENP6 block -4.0.
Screening CCN(CC)CCNC(=O)c1ccc(NC(=O)c2ccc(Cl)c(S(=O)(=O)N3CCCCCC3)c2)cc1 returned Platelet DG rel 2.8, SENP7 block -3.3, SENP8 block-1 28.9, SENP8 block-2 -5.7, SENP1 FRET inh -0.2 and SENP6 block -8.7.
O=C1/C(=N\S(=O)(=O)c2cccs2)C([n+]2ccccc2)=C([O-])c2ccccc21 was read as Platelet DG rel -0.4, SENP7 block 40.9, SENP8 block-1 104.7*, SENP8 block-2 39.1, SENP1 FRET inh 0.3 and SENP6 block 68.6*.
CSc1nc2sc(-c3ccccc3)cc2c(=O)n1N was read as Platelet DG rel 115.4*, SENP7 block 97.9*, SENP8 block-1 -111.0, SENP8 block-2 93.6*, SENP1 FRET inh 0.2 and SENP6 block 94.6*.
O=C(/C=C/c1cccs1)N1CCc2ccccc21 was read as Platelet DG rel 20.9, SENP7 block 97.8*, SENP8 block-1 32.9, SENP8 block-2 93.4*, SENP1 FRET inh 1.2 and SENP6 block -3.4.
CCc1noc(C)c1C(=O)Nc1nc2ccc(S(C)(=O)=O)cc2s1 was read as Platelet DG rel 6.5, SENP7 block 24.6, SENP8 block-1 -261.9, SENP8 block-2 4.2, SENP1 FRET inh -6.9 and SENP6 block 40.6.
`Cc1ccc(NCCN(C)C)c2c(=O)c3cc(O)ccc3sc12` gave SENP8 block-1 27.3 and SENP1 FRET inh 37.2*.

Screens from PubChem BioAssay.
